The values below come from ChEMBL document CHEMBL4842372, “Discovery of ARD-2585 as an Exceptionally Potent and Orally Active PROTAC Degrader of Androgen Receptor for the Treatment of Advanced Prostate Cancer” (J Med Chem, 2021).

Series [1] deals with Protein cereblon/Androgen receptor (Homo sapiens, UniProt P10275+Q96SW2). Put plainly: Protac activity at CRBN/AR in human VCaP cells assessed as AR degradation after 24 hrs by Western blot analysis. The format is cell-based. (In general: Immunoblotting shows a protein as a band on a membrane.)
Protein cereblon/Androgen receptor, sequence (P10275 whole entry): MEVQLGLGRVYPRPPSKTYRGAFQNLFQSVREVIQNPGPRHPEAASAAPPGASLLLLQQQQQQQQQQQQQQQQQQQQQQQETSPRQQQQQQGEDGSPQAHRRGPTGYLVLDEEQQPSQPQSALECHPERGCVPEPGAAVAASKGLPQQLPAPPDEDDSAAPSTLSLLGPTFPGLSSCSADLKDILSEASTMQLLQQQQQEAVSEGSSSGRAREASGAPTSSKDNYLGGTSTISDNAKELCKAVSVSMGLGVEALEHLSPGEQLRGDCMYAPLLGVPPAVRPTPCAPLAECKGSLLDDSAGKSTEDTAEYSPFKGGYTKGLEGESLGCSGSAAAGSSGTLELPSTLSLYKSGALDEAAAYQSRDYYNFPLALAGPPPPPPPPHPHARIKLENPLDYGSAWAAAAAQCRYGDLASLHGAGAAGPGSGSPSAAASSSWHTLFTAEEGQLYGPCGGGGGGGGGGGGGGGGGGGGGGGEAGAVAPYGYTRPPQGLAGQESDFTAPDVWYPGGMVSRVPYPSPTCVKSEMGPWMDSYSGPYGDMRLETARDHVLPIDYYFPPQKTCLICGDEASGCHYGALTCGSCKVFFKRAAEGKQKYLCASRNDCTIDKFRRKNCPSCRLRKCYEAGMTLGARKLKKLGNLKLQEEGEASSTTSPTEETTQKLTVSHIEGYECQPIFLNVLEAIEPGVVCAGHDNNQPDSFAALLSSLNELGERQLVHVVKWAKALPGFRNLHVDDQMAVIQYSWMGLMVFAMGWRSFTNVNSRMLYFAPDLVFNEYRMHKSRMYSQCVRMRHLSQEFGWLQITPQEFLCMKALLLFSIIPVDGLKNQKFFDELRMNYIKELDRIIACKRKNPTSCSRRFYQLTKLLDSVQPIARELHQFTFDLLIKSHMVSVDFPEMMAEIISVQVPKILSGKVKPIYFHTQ
Protein cereblon/Androgen receptor, sequence (Q96SW2 whole entry): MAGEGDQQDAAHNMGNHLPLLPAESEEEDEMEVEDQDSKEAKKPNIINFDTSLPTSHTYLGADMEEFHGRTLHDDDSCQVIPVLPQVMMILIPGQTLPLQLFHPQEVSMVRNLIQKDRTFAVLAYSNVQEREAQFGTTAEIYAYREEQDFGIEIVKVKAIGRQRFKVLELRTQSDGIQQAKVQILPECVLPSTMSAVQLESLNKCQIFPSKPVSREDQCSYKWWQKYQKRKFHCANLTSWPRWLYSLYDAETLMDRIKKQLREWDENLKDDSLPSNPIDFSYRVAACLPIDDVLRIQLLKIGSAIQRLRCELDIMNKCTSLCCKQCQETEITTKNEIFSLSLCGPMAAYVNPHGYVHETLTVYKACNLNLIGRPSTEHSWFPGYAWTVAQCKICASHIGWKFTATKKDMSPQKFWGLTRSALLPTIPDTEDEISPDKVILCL
Series [2] in a line: Half life in SCID mouse at 1 mg/kg, iv by LC-MS/MS analysis. Format: ADME, organism-based. The following applies: in vivo. The procedure, abridged:
(§1)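 Male mice were given a single intravenous dose. Plasma drug levels were measured by a validated LC–MS/MS method (C18 column, 0.1% formic acid water/acetonitrile gradient, 0.4 mL/min). Parameters came from noncompartmental analysis.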

Series [3] is described as follows: AUC (0 to t) in SCID mouse at 1 mg/kg, iv by LC-MS/MS analysis. The format is ADME, organism-based. On the set-up: dose 1 mg/kg. The following applies: in vivo. A digest of the protocol:
as §1

A short description of series [4]: Volume of distribution at steady state in SCID mouse at 1 mg/kg, iv by LC-MS/MS analysis. The following applies: in vivo, read-out: Vdss. The format is ADME, organism-based. A digest of the protocol: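 Male mice were used, three sacrificed per time-point, with 300 μL blood collected and plasma stored at −80 °C. Drug was quantified by a validated LC–MS/MS method on a C18 column with a 0.1% formic acid water/acetonitrile gradient at 0.4 mL/min. PK parameters were derived by noncompartmental analysis.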

Series [5] is described as follows: Tmax in SCID mouse at 3 mg/kg, po by LC-MS/MS analysis. Format: ADME, organism-based. The following applies: in vivo. The procedure, abridged: (§2)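 Nontumor-bearing male mice were given a single oral gavage dose in 100% PEG200. Three mice were sacrificed per time point, and 300 μL blood was taken from each for plasma, stored at −80 °C. Drug was quantified by LC–MS/MS on a C18 column with a 0.1% formic acid water/acetonitrile gradient at 0.4 mL/min. Parameters came from noncompartmental analysis.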

The nature of series [6]: Half life in SCID mouse at 3 mg/kg, po by LC-MS/MS analysis. Format: ADME, organism-based. The following applies: in vivo. A digest of the protocol: as §2
The nature of series [7]: Cmax in SCID mouse at 3 mg/kg, po by LC-MS/MS analysis. The format is ADME, organism-based. Also noted: route oral, dose 3 mg/kg. The following applies: in vivo. A digest of the protocol: as §2
Series [8] in a line: AUC (0 to t) in SCID mouse at 3 mg/kg, po by LC-MS/MS analysis. The format is ADME, organism-based. The following applies: in vivo. On the set-up: dose 3 mg/kg. A digest of the protocol: as §2
A short description of series [9]: Oral bioavailability in SCID mouse at 3 mg/kg by LC-MS/MS analysis. The following applies: in vivo. The format is ADME, organism-based.

A word on the DC50: it is the midpoint of the concentration-degradation curve. In general, half-life refers to the time needed for the level to fall by half in the phase considered. One may read the AUC(0-t) as the area under the concentration-time curve up to a stated or last time point. As a reminder, the Tmax is the time at which the peak concentration occurs. The Cmax is the highest concentration seen after dosing.

As for `N#Cc1ccc(O[C@H]2CC[C@H](NC(=O)c3ccc(N4CCC(N5CCN(c6ccc7c(c6)C(=O)N(C6CCC(=O)NC6=O)C7=O)CC5)CC4)cc3)CC2)cc1Cl` (some centres undefined), the DC50 in series [1] turned out to be 0.2 nM. For the same molecule, the half-life is 6.1 h in series [2] and 5.6 h in series [6]. Also, the AUC(0-t) came to 2420 ng·h/mL in series [3] and 2150 ng·h/mL in series [8]. Further, the Vd in series [4] was found to be 3 L/kg. Also, the Tmax in series [5] came to 4 h. This molecule also yielded a Cmax in series [7] of 207 ng/mL. Further, the F in series [9] stood at 30%.
